Test results: ChEMBL document CHEMBL3217692, “Synthesis and cytotoxicity evaluation of novel pyrido[3,4-d]pyrimidine derivatives as potential anticancer agents” (2012)

Tests used:
Assay type in all cases: functional
[1] = Cytotoxicity against human UO31 cells assessed as cell growth at 10 uM after 48 hrs by sulforhodamine B assay relative to control; details: UO-31, 48 h, read-out: Activity
In short: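 NCI-60 single-dose screen. Cells were grown in RPMI 1640 with 5% FBS and 2 mM L-glutamine, seeded at 5000–40 000 cells/well according to doubling time, and pre-incubated 24 h at 37 °C, 5% CO2. Time-zero plates were TCA-fixed at dosing. Compound in DMSO was given at 10 μM for 48 h. Cells were then fixed in cold TCA, stained with 0.4% SRB, solubilised in 10 mM Tris base and read at 515 nm. Growth % was calculated from time-zero, control and treated absorbances.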

MDA-MB-468 = test: Cytotoxicity against human MDA-MB-468 cells assessed as cell growth at 10 uM after 48 hrs by sulforhodamine B assay relative to control; details: MDA-MB-468, 48 h, read-out: Activity
In short: (§1)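 Adherent cells were grown in RPMI 1640 with 5% FBS and 2 mM L-glutamine, seeded at 5000–40 000 cells/well by doubling time, and held 24 h at 37 °C, 5% CO2 before drug. Time-zero plates were TCA-fixed. Compound in DMSO, single dose 10 μM, 48 h. Cells were fixed with cold TCA (final 10%, 60 min, 4 °C) and stained with 0.4% SRB. Bound dye was dissolved in 10 mM Tris base and read at 515 nm. Percent growth was derived from time-zero, control and treated absorbances.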

MCF7 = test: Cytotoxicity against human MCF7 cells assessed as cell growth at 10 uM after 48 hrs by sulforhodamine B assay relative to control; details: MCF7, 48 h, read-out: Activity; in short: as §1

| SMILES | growth at 10 µM [1] [%] | growth at 10 µM (MDA-MB-468) [%] | growth at 10 µM (MCF7) [%] |
| --- | --- | --- | --- |
| Nc1nc(Nc2ccccc2)c2ccnc(O)c2n1 | 73.7 | 126 | 80.8 |
| COc1nccc2c(Nc3ccc(Cl)cc3)nc(N)nc12 | 42.9 | 60 | 62.2 |
| COc1ccc(Nc2nc(N)nc3c(OC)nccc23)cc1 | 57.7 | 76.3 | 73 |
| COc1ccc(Nc2nc(N)nc3c(O)nccc23)cc1 | 64.6 | 118 | 79.7 |
| COc1ccc(-c2nc(N)nc3c(OC)nccc23)cc1 | 108 | 97.9 | 86.3 |
| COc1nccc2c(-c3ccccc3)nc(N)nc12 | 93.8 | 98.2 | 96.5 |
| Nc1nc(-c2ccc(Cl)cc2)c2ccnc(O)c2n1 | 96.9 | 108 | 94.1 |
| Nc1nc(Nc2ccc(Cl)cc2)c2ccnc(O)c2n1 | 54.5 | 135 | 81 |
| Nc1nc(-c2cccc(F)c2)c2ccnc(O)c2n1 | 117 | 107 | 83.3 |
| COc1nccc2c(Sc3ccccc3)nc(N)nc12 | 75.3 | 112 | 91.9 |
| Nc1nc(-c2ccccc2)c2ccnc(O)c2n1 | 91.9 | 101 | 111 |
| COc1nccc2c(Nc3ccccc3)nc(N)nc12 | 88.3 | 56.5 | 78.5 |
| COc1ccc(-c2nc(N)nc3c(O)nccc23)cc1 | 94.6 | 110 | 95.7 |
| COc1nccc2c(-c3ccc(Cl)cc3)nc(N)nc12 | 86.2 | 90.3 | 75.3 |
| Nc1nc(Sc2ccccc2)c2ccnc(O)c2n1 | 86.8 | 120 | 91.6 |
